Experimental data from paper PMC11622326 (Diabetes, obesity & metabolism, 2024).

Legend:
[1] = Acute oral dosing plasma PK in mice; assay type: in vivo, mouse
In short: (§1)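 Male C57BL/6 mice (~8 weeks) fasted ~12 h before dosing; food returned 4 h post-dose. Single dose at 5 mg/kg IV (n=3) or 30 mg/kg PO (n=3). Saphenous cross-sampling at 0.0833 h (IV only), 0.25, 0.5, 1, 2, 4, 8, 12 h (PO only) and 24 h. K2EDTA plasma stored at −70°C, then LC-MS/MS. Mean ± SD.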

[2] = Tissue distribution of 5A1MQ after repeat SC dosing in mice; assay type: in vivo, mouse
In short: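 Male C57BL/6 mice (18–20 weeks) given 25 mg/kg SC once daily for 5 days. On day 5, subsets (n=3/timepoint) bled by cardiac puncture at 1, 4 and 8 h post-dose. Epididymal white fat, liver and quadriceps collected terminally and stored at −70°C. Plasma and tissue levels measured by LC-MS/MS; tissue-to-plasma ratios derived.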

[3] = Metabolic stability in cryopreserved mouse hepatocytes; assay type: in vitro ADME
[4] = target: T1, mouse NNMT (Mus musculus, UniProt O55239); assay: In vitro biochemical assay against mouse NNMT enzyme
T1 sequence (O55239 1-264): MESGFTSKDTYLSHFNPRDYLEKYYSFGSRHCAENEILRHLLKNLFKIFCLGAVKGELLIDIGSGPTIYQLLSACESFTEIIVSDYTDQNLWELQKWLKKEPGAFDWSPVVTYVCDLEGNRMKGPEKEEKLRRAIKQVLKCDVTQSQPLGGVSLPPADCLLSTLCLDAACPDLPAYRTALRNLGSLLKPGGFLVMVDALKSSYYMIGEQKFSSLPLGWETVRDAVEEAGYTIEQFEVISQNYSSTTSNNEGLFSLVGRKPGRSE

[5] = system: DIO mice; assay: Oral glucose tolerance test; assay type: in vivo, mouse; details: Day 21, high-dose 32 mg/kg/day SC vs control and low-dose
In short: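 Performed on day 21 in obese HFD mice dosed daily SC (saline, 10 or 32 mg/kg/day). After fed-state bleed, mice fasted 4 h, receiving their treatment at 3 h of fasting. One hour post-dose, 2 g/kg oral glucose bolus. Blood glucose at 0, 15, 30, 60 and 120 min; plasma insulin at 0 and 15 min.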

[6] = Mouse plasma protein binding; assay type: in vitro ADME
[7] = system: DIO mice; assay: Terminal serum chemistry and complete blood count in DIO mice; assay type: in vivo, mouse
In short: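 Day-30 cardiac-puncture blood (~700 μL) from obese HFD mice given saline, 10 or 32 mg/kg/day SC daily. Mice were dosed 1 h before CO2 euthanasia after a 4 h fast. 300 μL used for complete blood count; 150 μL for serum chemistry (TG, ALT, AST, ketones, CK, LDH, lipids). Some endpoints analysed by Kruskal-Wallis test.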

[8] = system: DIO mice; assay: Terminal liver weight, histopathology, F4/80 and liver triglycerides in DIO mice; assay type: in vivo, mouse
In short: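 Terminal day-30 livers from obese HFD mice treated daily SC (saline, 10 or 32 mg/kg/day; dosed 1 h pre-sacrifice, 4 h fast). Whole liver weighed. Left-lobe sections flash-frozen for triglyceride assay or formalin-fixed, paraffin-embedded for H&E and F4/80 IHC. Outputs: steatosis, inflammation, ballooning and NAS scores; hepatocyte count; cross-sectional area; F4/80-stained area by image analysis.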

[9] = target: T2, monoamine oxidase-A (MAO-A) (Homo sapiens, UniProt P21397); assay: Cerep panel: MAO-A inhibition; assay type: biochemical; details: 10 μM
T2 sequence (P21397 1-527): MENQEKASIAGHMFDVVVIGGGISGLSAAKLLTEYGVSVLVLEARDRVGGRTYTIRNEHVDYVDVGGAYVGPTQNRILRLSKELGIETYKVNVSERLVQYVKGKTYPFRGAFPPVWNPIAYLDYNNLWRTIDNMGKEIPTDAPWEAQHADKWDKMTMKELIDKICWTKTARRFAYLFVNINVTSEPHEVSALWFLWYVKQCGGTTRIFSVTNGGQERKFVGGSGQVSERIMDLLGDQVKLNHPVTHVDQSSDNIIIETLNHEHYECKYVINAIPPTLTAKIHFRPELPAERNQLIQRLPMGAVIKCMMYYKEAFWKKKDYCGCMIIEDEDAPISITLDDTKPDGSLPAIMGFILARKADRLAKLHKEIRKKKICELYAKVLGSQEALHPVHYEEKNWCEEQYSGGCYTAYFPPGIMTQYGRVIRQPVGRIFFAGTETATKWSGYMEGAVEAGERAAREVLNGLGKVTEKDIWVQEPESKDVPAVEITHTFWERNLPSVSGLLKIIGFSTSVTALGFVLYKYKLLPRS

[10] = Solubility in aqueous and simulated gastric fluids; assay type: physicochemical
[11] = system: 1-MNA; assay: Terminal liver 1-MNA level in DIO mice; assay type: in vivo, mouse; details: high-dose 32 mg/kg/day SC, ~1–2 h post-dosing on Day 30
In short: (§2)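 On day 30, obese HFD mice were dosed (saline, 10 or 32 mg/kg/day SC) 1 h before euthanasia, fasted 4 h, and killed by CO2. Left liver lobe cut into ~30 mg sections, flash-frozen, and assayed by LC-MS/MS for test compound and 1-MNA. Quantitation limit 1 ng/mL.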

[12] = Terminal liver 5A1MQ concentration in DIO mice; assay type: in vivo, mouse; details: high-dose 32 mg/kg/day SC, ~1–2 h post-dosing on Day 30
In short: as §2

[13] = Acute and repeat SC dosing plasma PK in mice; assay type: in vivo, mouse; details: for Cmax: plasma
In short: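 Male C57BL/6 mice (18–20 weeks), non-fasted, on certified chow, group-housed. Acute arm (n=6): single 25 mg/kg SC. Repeat arm (n=12): 25 mg/kg SC once daily for 5 days. Plasma stored at −70°C and assayed by LC-MS/MS. Mean ± SD.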

[14] = system: DIO mice; assay: Non-fasted; assay type: in vivo, mouse
In short: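 HFD-fed obese male C57BL/6 mice (n=8/group) received saline, 10 or 32 mg/kg/day SC once daily. Tail blood was taken noon–1 PM without fasting on days −7, 0, 7, 14, 21 and 28. Glucose read by test strip; plasma insulin by ELISA. Change expressed from Day 0 baseline.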

[15] = system: Cerep panel of major receptors, enzymes, and uptake transporter proteins; assay: Cerep off-target panel; details: 10 μM
[16] = Acute intravenous dosing plasma PK in mice; assay type: in vivo, mouse; details: IV 5 mg/kg
In short: as §1

[17] = system: DIO mice; assay: Efficacy of 5A1MQ in DIO mice: body weight, whole-body composition, food intake; assay type: in vivo, mouse; details: for absolute fat mass gain: by study termination, control 4.7 g
In short: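 Male C57BL/6 mice (~18 weeks) kept on HFD for ≥12 weeks, singly housed, stabilised at ~40–50 g. After handling and 3 days of sham saline SC injections, randomised by baseline body composition (n=8/group). Saline, 10 or 32 mg/kg/day SC once daily at 4–5 PM for 30 days. Weight and food intake measured twice weekly; EchoMRI on days −1, 8, 15, 23, 29. Two-way repeated-measures ANOVA with FDR correction; ANCOVA with body weight covariate; mean ± SEM.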

[18] = SC 25 mg/kg once-daily x5, 1 h post-dose
[19] = SC 25 mg/kg once-daily x5, 8 h post-dose
[20] = statistically significant only at the low dose (p<0.05 vs control)
[21] = SC 25 mg/kg once-daily for 5 days
[22] = SC 25 mg/kg single (acute) dose

Compound `C[n+]1cccc2c(N)cccc21` [5A1MQ, 5-amino-1-methylquinolium] has a Tmax ([1]; PO 30 mg/kg) of 4 h, an estimated terminal half-life ([1]; PO 30 mg/kg) of 14.8 h and an oral bioavailability ([1]; PO 30 mg/kg vs IV 5 mg/kg) of 3.5%. For the same compound, the “AUC0-∞” value ([1]; PO 30 mg/kg, plasma) was 224 ng·h/mL, the Cmax ([1]; PO 30 mg/kg, plasma) was 14.5 ng/mL and the EWAT-to-plasma ratio [2, 18] was 1.4. For the same compound, the liver-to-plasma ratio [2, 18] was 0.09, the “mean total exposure level in liver” value [2, 18] was 83 ng/ng and the muscle-to-plasma ratio [2, 18] was 2.2. The EWAT-to-plasma ratio [2, 19] was 31.1, the liver-to-plasma ratio [2, 19] was 1.4 and the muscle-to-plasma ratio [2, 19] was 17.0. The clearance [3] was 57.9 mL/min/kg, the “half-life (T1/2)” value [3] was < 7 min and the “mouse NNMT IC50” value [4] was 0.078 µg/mL. The “OGTT circulating glucose levels at 15- and 30-min post-bolus glucose” value [5] was “significantly decreased”, the “OGTT plasma insulin at 15 min post-glucose loading” value ([5]; p<0.0001) was “suppressed” and the “mouse plasma protein binding (Fb)” value [6] was 7%. The “decrease in monocytes vs control” value ([7]; high-dose 32 mg/kg/day SC, p<0.001) was 50%, the “decrease in lymphocytes vs control” value ([7]; high-dose 32 mg/kg/day SC, p<0.05) was 31% and the “serum ketone body levels” value ([7]; p<0.0001 high dose vs control) was “dose-dependently decreased”. For the same compound, the “serum ALT” value ([7]; p<0.001 high-dose vs control) was “dose-related decreases”, the “serum TG levels” value ([7]; p<0.01 high-dose vs control) was “significantly lower” and the “serum AST” value ([7]; p<0.01 low-dose vs control) was “dose-related decreases”. The “total white blood cell count” value ([7]; p<0.05 high-dose vs control) was “significantly reduced”, the “serum CK” value [7, 20] was “significantly lowered” and the “serum LDH” value [7, 20] was “significantly lowered”. For the same compound, the hepatocyte cell count ([8]; 10 and 32 mg/kg/day SC, p<0.0001) was “significant main effects of treatment”, the “NAFLD activity score (NAS)” value ([8]; 10 and 32 mg/kg/day SC, p<0.0001 high dose vs control) was “dose-dependent improvement” and the whole-liver cross-sectional area ([8]; 10 and 32 mg/kg/day SC, p=0.0015) was “significant main effects of treatment”. The “liver TG levels” value ([8]; 10 and 32 mg/kg/day SC, p=0.0169) was “significantly reduced”, the “liver F4/80 signal (macrophage marker)” value ([8]; high-dose 32 mg/kg/day SC vs control, p<0.05) was “significantly lowered” and the terminal liver weight ([8]; high-dose 32 mg/kg/day SC, control average 2.1 g) was 1.4 g. For the same compound, the “reduction in microvesicular steatosis compared to controls” value ([8]; high-dose 32 mg/kg/day SC, p<0.01) was 73%, the liver lobular inflammation ([8]; p<0.01 high dose vs control) was “significantly reduced” and the hepatocellular ballooning ([8]; p<0.05 high dose vs control) was “significantly reduced”. For the same compound, the “inhibition of monoamine oxidase-A (MAO-A)” value [9] was 67.4%, the solubility ([10]; phosphate buffered saline) was > 100 mg/mL and the solubility ([10]; simulated gastric fluids) was > 10 mg/mL. For the same compound, the “mean reduction in 1-MNA level in the liver relative to controls” value [11] was 39%, the “liver concentration of 5A1MQ” value [12] was 28.5 ng/g and the “Plasma AUC0-∞” value [13, 21] was 4,687 ng*h/mL. The Tmax [13, 21] was ~ 15 minutes, the “estimated terminal half-life (T1/2)” value [13, 21] was 12.8 h and the Cmax [13, 21] was 5,130 ng/mL. For the same compound, the “Plasma AUC0-∞” value [13, 22] was 7,031 ng*h/mL, the “estimated terminal half-life (T1/2)” value [13, 22] was 13.3 h and the Tmax ([13]; SC 25 mg/kg single dose) was ~ 15 minutes. The Cmax ([13]; SC 25 mg/kg single dose) was 7,010 ng/mL, the “weekly fed-state blood glucose” value ([14]; 10 and 32 mg/kg/day SC) was “did not alter” and the “fed-state plasma insulin decrease from baseline (Day 0) to Day 28” value ([14]; high-dose 32 mg/kg/day SC, control increased by 112%) was 9%. For the same compound, the “fed-state plasma insulin increase from baseline (Day 0) to Day 28” value ([14]; low-dose 10 mg/kg/day SC, control increased by 112%) was 46%, the “activity against Cerep panel targets (all except MAO-A)” value [15] was “no significant activity” and the plasma clearance [16] was 101 mL/min/kg. The terminal half-life [16] was 6.3 h, the “steady-state volume of distribution” value ([16]; estimated) was 39 L/kg and the “AUC0-∞” value ([16]; plasma) was 825 ng·h/mL. For the same compound, the Cmax ([16]; plasma) was 2,009 ng/mL, the longitudinal lean mass ([17]; 10 and 32 mg/kg/day SC) was “no significant main treatment effect” and the food intake ([17]; 10 and 32 mg/kg/day SC, treatment effect) was “no main effect”. The “absolute fat mass gain” value ([17]; high-dose 32 mg/kg/day SC) was 1.3 g and the “absolute fat mass gain” value ([17]; low-dose 10 mg/kg/day SC) was 4.7 g.
